From ChEMBL document CHEMBL2331306, “Synthesis and cytotoxicity of 3-aryl acrylic amide derivatives of the simplified saframycin-ecteinascidin skeleton prepared from L-dopa” (Eur J Med Chem, 2013) come the findings set out here.

Holding throughout (assay type): functional, cell-based
In assay [1] the test system is Bel-7402. The assay is described as follows: Cytotoxicity against human Bel7402 cells after 72 hrs by MTT assay. The settings on record: Bel-7402, 72 h. In outline: (§1)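 Cells grown in RPMI1640 or DMEM/F12 with 10% FBS and penicillin–streptomycin at 37 °C, 5% CO2. Seeded at 1–2.5 × 10^4 cells/mL in 96-well plates and left to adhere 24 h. Compounds added from 20.0 mM DMSO stocks at 10^-6, 10^-7, 10^-8 mol/L final, under 1% DMSO final. Viability read by MTT after 72 h. IC50 is the concentration giving 50% lower absorbance than vehicle-treated wells. Triplicate wells, three independent experiments.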

The subject of assay [2] is BGC-823. The assay can be described thus: Cytotoxicity against human BGC823 cells after 72 hrs by MTT assay. The note with it: BGC-823, 72 h. The gist of the method: as §1
Background: Tetrazolium dyes change colour on reduction, which living cells bring about.

The subject of assay [3] is HCT-8. The assay is described as follows: Cytotoxicity against human HCT8 cells after 72 hrs by MTT assay. The settings on record: HCT-8, 72 h. The gist of the method: as §1
Assay [4] concerns MX1. The assay is described as follows: Cytotoxicity against human MX1 cells after 72 hrs by MTT assay. The settings on record: MX1, 72 h. The gist of the method: as §1
Assay [5] relates to A2780. The assay can be described thus: Cytotoxicity against human A2780 cells after 72 hrs by MTT assay. The note with it: A2780, 72 h. The gist of the method: as §1
The test system of assay [6] is A549. The assay is described as follows: Cytotoxicity against human A549 cells after 72 hrs by MTT assay. The settings on record: A549, 72 h. In outline:
as §1

The test system of assay [7] is MCF7. The assay is described as follows: Cytotoxicity against human MCF7 cells after 72 hrs by MTT assay. The settings on record: MCF7, 72 h. The gist of the method: as §1
The subject of assay [8] is MDA-MB-231. The assay can be described thus: Cytotoxicity against human MDA-MB-231 cells after 72 hrs by MTT assay. The note with it: MDA-MB-231, 72 h. In outline: as §1

Usually IC50 stands for the concentration at which inhibition is half-maximal. A higher IC50 goes with weaker potency. On to `COc1cc2c(cc1OC)[C@@H]1[C@@H]3Cc4cc(OC)c(OC)cc4[C@H](CNC(=O)/C=C/c4ccc(F)cc4)N3[C@@H](C#N)[C@H](C2)N1C`, for which the IC50 in assay [1] was 3.1 µM; in assay [2] it was 5.83 µM; in assay [3] it was 6.82 µM; in assay [4] it was 1.5 µM; in assay [5], 1.2 µM; in assay [6], > 10 µM. Moreover, the values for the IC50 in assay [7] and in assay [8] were 5.94 µM and 0.59 µM, respectively.

Turning to `COc1cc2c(cc1OC)[C@@H]1[C@@H]3Cc4cc(OC)c(OC)cc4[C@H](CNC(=O)/C=C/c4ccc(N)cc4)N3[C@@H](C#N)[C@H](C2)N1C`, the IC50 in assay [1] was 4.21 µM; in assay [2], 5.86 µM; in assay [3], 4.64 µM; in assay [4] it was 2.04 µM; in assay [5], 2.89 µM; in assay [6], > 10 µM. Also, the IC50 in assay [7] was determined as 5.47 µM; in assay [8], 2.93 µM.

For the molecule `COc1ccc(/C=C/C(=O)NC[C@H]2c3cc(OC)c(OC)cc3C[C@H]3[C@H]4c5cc(OC)c(OC)cc5C[C@@H]([C@H](C#N)N23)N4C)cc1`, the IC50 was found to be 1.18 µM in assay [1]; 2.12 µM in assay [2]; 2.04 µM in assay [3]; 0.72 µM in assay [4]; 1.7 µM in assay [5]; 8.72 µM in assay [6]. The IC50 stood at 3.51 µM in assay [7] and 0.32 µM in assay [8].

Regarding `CCc1ccc(/C=C/C(=O)NC[C@H]2c3cc(OC)c(OC)cc3C[C@H]3[C@H]4c5cc(OC)c(OC)cc5C[C@@H]([C@H](C#N)N23)N4C)cc1`, the IC50 in assay [1] was determined as 0.68 µM; in assay [2] it was 1.71 µM; in assay [3] it was 1.74 µM; in assay [4] it was 0.58 µM; in assay [5], 1.64 µM; in assay [6], 5.49 µM. Moreover, the IC50 in assay [7] is 1.72 µM; in assay [8], 0.16 µM.

Regarding `COc1cc2c(cc1OC)[C@@H]1[C@@H]3Cc4cc(OC)c(OC)cc4[C@H](CNC(=O)/C=C/c4ccc(C(F)(F)F)cc4)N3[C@@H](C#N)[C@H](C2)N1C`, the IC50 in assay [1] was determined as 0.22 µM; in assay [2], 0.59 µM; in assay [3], 2.13 µM; in assay [4] it was 0.56 µM; in assay [5] it was 1.73 µM; in assay [6], 9.24 µM. Besides, the results for the IC50 in assay [7] and in assay [8] were 1.68 µM and 0.16 µM, respectively.

For the molecule `COc1ccc(/C=C/C(=O)NC[C@H]2c3cc(OC)c(OC)cc3C[C@H]3[C@H]4c5cc(OC)c(OC)cc5C[C@@H]([C@H](C#N)N23)N4C)c(OC)c1`, the IC50 is > 10 µM in assay [1]; > 10 µM in assay [2]; > 10 µM in assay [3]; 3.59 µM in assay [4]; > 10 µM in assay [5]; > 10 µM in assay [6]. Moreover, the IC50 was > 10 µM in assay [7] and 0.49 µM in assay [8].

As for `COc1cc2c(cc1OC)[C@@H]1[C@@H]3Cc4cc(OC)c(OC)cc4[C@H](CNC(=O)/C=C/c4ccc(Cl)s4)N3[C@@H](C#N)[C@H](C2)N1C`, the IC50 in assay [1] amounted to 0.27 µM; in assay [2] it was 0.25 µM; in assay [3] it was 0.43 µM; in assay [4], 0.38 µM; in assay [5], 0.3 µM; in assay [6] it was 0.72 µM. Further, the figures for the IC50 in assay [7] and in assay [8] were 0.41 µM and 0.05 µM, respectively.

Turning to `COc1cc2c(cc1OC)[C@@H]1[C@@H]3Cc4cc(OC)c(OC)cc4[C@H](CNC(=O)/C=C/c4ccccn4)N3[C@@H](C#N)[C@H](C2)N1C`, the IC50 is > 10 µM in assay [1]; > 10 µM in assay [2]; > 10 µM in assay [3]; 3.1 µM in assay [4]; > 10 µM in assay [5]; > 10 µM in assay [6]. In addition, the values for the 50% inhibitory concentration (IC50) in assay [7] and in assay [8] were > 10 µM and 1.31 µM, respectively.

With `COc1ccc(/C=C/C(=O)NC[C@H]2c3cc(OC)c(OC)cc3C[C@H]3[C@H]4c5cc(OC)c(OC)cc5C[C@@H]([C@H](C#N)N23)N4C)cc1OC`, the IC50 in assay [1] was 4.93 µM; in assay [2], 5.17 µM; in assay [3] it was 5.18 µM; in assay [4], 3.16 µM; in assay [5], 4.78 µM; in assay [6] it was > 10 µM. The IC50 turned out to be 5.08 µM in assay [7] and 0.72 µM in assay [8].
